Results taken from ChEMBL document CHEMBL2434860, “Nitroreductase-activated nitric oxide (NO) prodrugs” (Bioorg Med Chem Lett, 2013).

Columns and labels:
[1] = Half life in aqueous buffer assessed as nitric oxide release at pH 7.4; type: physicochemical
[2] = Stability of the compound in phosphate buffer at pH 7.0 assessed as compound remaining at 50 uM after 1 hr by HPLC analysis in absence of Escherichia coli NTR and presence of NADPH; type: physicochemical; settings: pH 7, 1 h
Outline: (§1)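 Compound at 50 µM (from a 10 mM DMSO stock) was stirred at 37 °C in pH 7.0 phosphate buffer with NADPH, with or without E. coli nitroreductase; the blank had no enzyme. After 1 h, an aliquot was analysed by reverse-phase C-18 HPLC (70% MeCN:H2O, 1 mL/min) for compound remaining. Values are averages of two independent runs.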

[3] = Prodrug conversion in phosphate buffer at pH 7.0 assessed as Escherichia coli NTR-mediated decomposition measuring compound remaining at 50 uM after 1 hr by HPLC analysis in presence of NADPH; type: physicochemical; settings: pH 7, 1 h; outline: as §1
DLD-1 [4] = experiment: Antiproliferative activity against human DLD1 cells assessed as cell viability at 75 uM after 72 hrs by MTT assay in absence of Escherichia coli NTR and presence of NADPH; type: functional; settings: DLD-1, 72 h, read-out: Activity
Outline: (§2)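 DLD-1 human colon adenocarcinoma cells seeded at 3 × […] cells/well overnight in complete RPMI 1640. Treated with compound from DMSO stock (1% DMSO final), with or without E. coli nitroreductase (6 mg/2 mL DPBS stock) and NADPH (0.5 mM stock in DPBS). Incubated 72 h at 37 °C. MTT added for 4 h, formazan dissolved in DMSO, absorbance read at 570 nm for viability.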

[5] = Prodrug conversion in phosphate buffer at pH 7.0 assessed as Escherichia coli NTR-mediated decomposition measuring nitric oxide release at 50 uM after 1 hr by chemiluminescence assay in presence of NADPH; type: physicochemical; settings: pH 7, 1 h
Outline: (§3)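 Compound at 50 µM was incubated at 37 °C in pH 7.0 phosphate buffer with NADPH, with or without E. coli nitroreductase. After 1 h, an aliquot was injected into a chemiluminescence NO analyser (argon carrier) whose reservoir held NaI/acetic acid, so nitrite was also counted as NO. The signal was calibrated against NaNO2 standards. Values are averages of two independent runs.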

[6] = Stability of the compound in phosphate buffer at pH 7.0 assessed as nitric oxide release at 50 uM after 1 hr by chemiluminescence assay in absence of Escherichia coli NTR and presence of NADPH; type: physicochemical; settings: pH 7, 1 h; outline: as §3
DLD-1 [7] = experiment: Antiproliferative activity against human DLD1 cells assessed as cell viability at 75 uM after 72 hrs by MTT assay in presence of Escherichia coli NTR and NADPH relative to control; type: functional; settings: DLD-1, 72 h, read-out: Activity; outline: as §2
HeLa [8] = experiment: Cytotoxicity against human HeLa cells assessed as cell viability at 1 uM after 72 hrs by MTT assay in presence of Escherichia coli NTR and NADPH (reference value: 67.2%); type: functional; settings: read-out: Activity
DLD-1 [9] = experiment: Antiproliferative activity against human DLD1 cells assessed as cell viability at 25 uM after 72 hrs by MTT assay in presence of Escherichia coli NTR and NADPH (reference value: 86.3%); type: functional; settings: DLD-1, 72 h, read-out: Activity; outline: as §2
DLD-1 [10] = experiment: Antiproliferative activity against human DLD1 cells assessed as cell viability at 25 uM after 72 hrs by MTT assay in absence of Escherichia coli NTR and presence of NADPH (reference value: 74.8%); type: functional; settings: DLD-1, 72 h, read-out: Activity; outline: as §2
HeLa [11] = experiment: Cytotoxicity against human HeLa cells assessed as cell viability at 25 uM after 72 hrs by MTT assay in absence of Escherichia coli NTR and NADPH (reference value: 88.2%); type: functional; settings: read-out: Activity
HeLa [12] = experiment: Cytotoxicity against human HeLa cells assessed as cell viability at 1 uM after 72 hrs by MTT assay in absence of Escherichia coli NTR and NADPH (reference value: 88.2%); type: functional; settings: read-out: Activity
HeLa [13] = experiment: Cytotoxicity against human HeLa cells assessed as cell viability at 10 uM after 72 hrs by MTT assay in presence of Escherichia coli NTR and NADPH (reference value: 67.2%); type: functional; settings: read-out: Activity
DLD-1 [14] = experiment: Antiproliferative activity against human DLD1 cells assessed as cell viability at 10 uM after 72 hrs by MTT assay in presence of Escherichia coli NTR and NADPH (reference value: 86.3%); type: functional; settings: DLD-1, 72 h, read-out: Activity; outline: as §2
DLD-1 [15] = experiment: Antiproliferative activity against human DLD1 cells assessed as cell viability at 1 uM after 72 hrs by MTT assay in presence of Escherichia coli NTR and NADPH (reference value: 86.3%); type: functional; settings: DLD-1, 72 h, read-out: Activity; outline: as §2
[16] = Prodrug conversion in phosphate buffer at pH 7.4 assessed as Escherichia coli NTR-mediated decomposition measuring nitric oxide release at 50 uM after 5 mins; type: physicochemical; settings: pH 7.4, 5 min
Outline: (§4)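 Compound at 50 µM was reacted with E. coli nitroreductase and NADPH in phosphate buffer at pH 6.5 or at pH 7.4 (PBS), stirred at 37 °C. Aliquots were injected at set time points into a chemiluminescence NO analyser with an NaI/acetic acid reservoir, which also converts nitrite to NO. The signal was calibrated with NaNO2 standards.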

HeLa [17] = experiment: Cytotoxicity against human HeLa cells assessed as cell viability at 10 uM after 72 hrs by MTT assay in absence of Escherichia coli NTR and NADPH (reference value: 88.2%); type: functional; settings: read-out: Activity
DLD-1 [18] = experiment: Antiproliferative activity against human DLD1 cells assessed as cell viability at 10 uM after 72 hrs by MTT assay in absence of Escherichia coli NTR and presence of NADPH (reference value: 74.8%); type: functional; settings: DLD-1, 72 h, read-out: Activity; outline: as §2
HeLa [19] = experiment: Cytotoxicity against human HeLa cells assessed as cell viability after 72 hrs by MTT assay in presence of Escherichia coli NTR and NADPH; type: functional, cell-based
[20] = Prodrug conversion in phosphate buffer at pH 6.5 assessed as Escherichia coli NTR-mediated decomposition measuring nitric oxide release at 50 uM after 5 mins; type: physicochemical; settings: pH 6.5, 5 min; outline: as §4
DLD-1 [21] = experiment: Antiproliferative activity against human DLD1 cells assessed as cell viability at 1 uM after 72 hrs by MTT assay in absence of Escherichia coli NTR and presence of NADPH (reference value: 74.8%); type: functional; settings: DLD-1, 72 h, read-out: Activity; outline: as §2
HeLa [22] = experiment: Cytotoxicity against human HeLa cells assessed as cell viability at 25 uM after 72 hrs by MTT assay in presence of Escherichia coli NTR and NADPH (reference value: 67.2%); type: functional; settings: read-out: Activity
DLD-1 [23] = experiment: Antiproliferative activity against human DLD1 cells assessed as cell viability at 50 uM after 72 hrs by MTT assay in presence of Escherichia coli NTR and NADPH (reference value: 107.4%); type: functional; settings: DLD-1, 72 h, read-out: Activity; outline: as §2
DLD-1 [24] = experiment: Cytotoxicity against human DLD1 cells assessed as cell viability at 25 uM after 72 hrs by MTT assay in presence of Escherichia coli NTR and NADPH (reference value: 107.4%); type: functional; settings: DLD-1, 72 h, read-out: Activity; outline: as §2
DLD-1 [25] = experiment: Antiproliferative activity against human DLD1 cells assessed as cell viability at 50 uM after 72 hrs by MTT assay in absence of Escherichia coli NTR and NADPH (reference value: 107.4%); type: functional; settings: DLD-1, 72 h, read-out: Activity; outline: as §2
DLD-1 [26] = experiment: Antiproliferative activity against human DLD1 cells assessed as cell viability at 25 uM after 72 hrs by MTT assay in absence of Escherichia coli NTR and NADPH (reference value: 107.4%); type: functional; settings: DLD-1, 72 h, read-out: Activity; outline: as §2
DLD-1 [27] = experiment: Antiproliferative activity against human DLD1 cells assessed as cell viability at 100 uM after 72 hrs by MTT assay in presence of Escherichia coli NTR and NADPH (reference value: 107.4%); type: functional; settings: DLD-1, 72 h, read-out: Activity; outline: as §2
DLD-1 [28] = experiment: Antiproliferative activity against human DLD1 cells assessed as cell viability at 100 uM after 72 hrs by MTT assay in absence of Escherichia coli NTR and NADPH (reference value: 107.4%); type: functional; settings: DLD-1, 72 h, read-out: Activity; outline: as §2

Row | SMILES | t1/2 [1] | Stability [2] | Stability [3] | Drug metabolism [5] | Stability [6] | viability at 75 µM (DLD-1 [4]) | viability at 75 µM (DLD-1 [7]) | further results
1 | [Na+].[O-]/N=[N+](\[O-])N1CCCC1 | 2 s | – | – | – | – | – | – | –
2 | CC1CCCCN1/[N+]([O-])=N/OCc1ccc([N+](=O)[O-])cc1 (configuration not stated) | – | Stable | 31% | 19.7 µM | Stable | 53% | 10.2% | viability at 1 µM (HeLa [8]): 56.6%; viability at 25 µM (DLD-1 [9]): 12.5%; viability at 25 µM (DLD-1 [10]): 63.7%; viability at 25 µM (HeLa [11]): 24.6%; viability at 1 µM (HeLa [12]): 76.9%; viability at 10 µM (HeLa [13]): 31.1%; viability at 10 µM (DLD-1 [14]): 30.8%; viability at 1 µM (DLD-1 [15]): 38.6%; Drug metabolism [16]: 17 µM; viability at 10 µM (HeLa [17]): 65.3%; viability at 10 µM (DLD-1 [18]): 69.1%; Activity (HeLa [19]): Dose-dependent effect; Drug metabolism [20]: 6 µM; viability at 1 µM (DLD-1 [21]): 82.1%; viability at 25 µM (HeLa [22]): 6.9%
3 | O=C(OCc1ccc([N+](=O)[O-])cc1)c1ccccc1 | – | Stable | 68% | 1.1 µM | Stable | – | – | viability at 50 µM (DLD-1 [23]): 85.5%; viability at 25 µM (DLD-1 [24]): 93.4%; viability at 50 µM (DLD-1 [25]): 89.2%; viability at 25 µM (DLD-1 [26]): 98.3%; viability at 100 µM (DLD-1 [27]): 50.5%; viability at 100 µM (DLD-1 [28]): 84.5%
4 | CCN(CC)/[N+]([O-])=N/[O-].[Na+] | 120 s | – | – | – | – | – | – | –
5 | CN(C)/[N+]([O-])=N/[O-].[Na+] | 24 s | – | – | – | – | – | – | –

Further lines, with some results ahead:

Row | t1/2 [1] | Stability [2] | Stability [3] | Drug metabolism [5] | Stability [6] | SMILES | viability at 75 µM (DLD-1 [4]) | viability at 75 µM (DLD-1 [7]) | further results
6 | – | Stable | 60% | 6.8 µM | Stable | CCN(CC)/[N+]([O-])=N/OCc1ccc([N+](=O)[O-])cc1 | 79.2% | 27.5% | –
7 | – | Stable | 60% | 13.6 µM | Stable | CN(C)/[N+]([O-])=N/OCc1ccc([N+](=O)[O-])cc1 | 74.7% | 32.2% | –
8 | – | Stable | 28% | 18.3 µM | Stable | O=[N+]([O-])c1ccc(CO/N=[N+](\[O-])N2CCCC2)cc1 | 68.6% | 48.5% | –
